Consider six compounds from ChEMBL document CHEMBL1153440, “Hexosamine template. A platform for modulating gene expression and for sugar-based drug discovery” (2009).

In assay [1] the test system is MDA-MB-231. Briefly: Increase in sialic acid production in human MDA-MB-231 cells by periodate-resorcinal assay. The format is functional, cell-based.
In assay [2] the test system is MDA-MB-231. In words: Increase in ID1 mRNA expression in human MDA-MB-231 cells after 3 days by qRT-PCR. The format is functional, cell-based. Background: In qPCR the cycle at which signal appears reflects the starting amount.
Assay [3] deals with MDA-MB-231. In words: Increase in TGF-beta1 mRNA expression in human MDA-MB-231 cells after 3 days by qRT-PCR. The format is functional, cell-based.
Assay [4] concerns MDA-MB-231. Briefly: Increase in NQO1 mRNA expression in human MDA-MB-231 cells after 3 days by qRT-PCR. In kind it is functional, cell-based.
Assay [5] deals with MDA-MB-231. Briefly: Increase in VEGFA mRNA expression in human MDA-MB-231 cells after 3 days by qRT-PCR. The format is functional, cell-based.
Assay [6] concerns MDA-MB-231. Briefly: Suppression of MUC1 mRNA expression in human MDA-MB-231 cells by qRT-PCR. In kind it is functional, cell-based.
Assay [7] has as its system MDA-MB-231. Briefly: Growth inhibition of human MDA-MB-231 cells. The format is functional, cell-based.
Assay [8] has as its system MDA-MB-231. Briefly: Growth inhibition of human MDA-MB-231 cells after 3 days. In kind it is functional, cell-based. The gist of the method:
(§1)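 Cells seeded in 6-well plates (MDA-MB-231 2.0–2.7×10^5, HCT-116 1.0×10^5 cells/well) with analog in ethanol (vehicle <0.5% v/v), grown 3 days at 37 °C, 5% CO2; cell numbers by Coulter particle counter, two 100 μl counts per sample.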

For assay [9], the system named is HCT-116. Briefly: Suppression of TP53 protein expression in human HCT116 cells at 20 uM after 3 days by Western blotting. The format is functional, cell-based. In short, it runs like this:
(§2)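 Treated cells (3 days unless stated; HCT-116 also 24 h) washed in ice-cold PBS, lysed in RIPA with protease inhibitors; equal protein (5–20 μg, BCA) run on 4–15% Tris-HCl gel, transferred to nitrocellulose, blocked in 5% milk/TBST, primary antibody 2 h RT or overnight 4 °C, HRP secondary 1 h; chemiluminescence, densitometry. β-actin antibody also used. Two independent experiments.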
On the technique in general: A western blot detects proteins with antibodies after separation by electrophoresis.

In assay [10] the test system is MDA-MB-231. Briefly: Increase in NQO1 mRNA expression in human MDA-MB-231 cells at 75 uM after 3 days by qRT-PCR. In kind it is functional, cell-based.
Assay [11] deals with MDA-MB-231. Briefly: Increase in EGR1 mRNA expression in human MDA-MB-231 cells at 45 uM after 3 days by qRT-PCR relative to control. The format is functional.
Assay [12] has as its system MDA-MB-231. In words: Increase in EGR1 mRNA expression in human MDA-MB-231 cells at 75 uM after 3 days by qRT-PCR relative to control. The format is functional.
The test system of assay [13] is MDA-MB-231. In words: Increase in VEGFA mRNA expression in human MDA-MB-231 cells at 60 uM after 3 days by qRT-PCR. The format is functional, cell-based.
Assay [14] deals with MDA-MB-231. Briefly: Increase in ID1 mRNA expression in human MDA-MB-231 cells at 45 uM after 3 days by qRT-PCR. The format is functional, cell-based.
For assay [15], the system named is HCT-116. In words: Suppression of TP53 protein expression in human HCT116 cells at 25 uM after 3 days by Western blotting. The format is functional, cell-based. The gist of the method:
as §2

The subject of assay [16] is MDA-MB-231. Briefly: Increase in EGR1 mRNA expression in human MDA-MB-231 cells at 60 uM after 3 days by qRT-PCR relative to control. The format is functional.
For assay [17], the system named is MDA-MB-231. In words: Increase in VEGFA mRNA expression in human MDA-MB-231 cells at 45 uM after 3 days by qRT-PCR. The format is functional, cell-based.
The subject of assay [18] is HCT-116. In words: Growth inhibition of human HCT116 cells after 3 days. In kind it is functional, cell-based. In short, it runs like this:
as §1

Assay [19] relates to MDA-MB-231. Briefly: Decrease in TP53 protein level in human MDA-MB-231 cells at 15 uM after 3 days by Western blotting. The format is functional, cell-based. In short, it runs like this:
as §2

Assay [20] has as its system MDA-MB-231. Briefly: Increase in NQO1 mRNA expression in human MDA-MB-231 cells at 45 uM after 3 days by qRT-PCR. The format is functional, cell-based.
The subject of assay [21] is HCT-116. In words: Decrease in EGR1 mRNA expression in human HCT116 cells after 3 days by qRT-PCR. The format is functional, cell-based.
Assay [22] has as its system HCT-116. In words: Decrease in TP53 mRNA level in human HCT116 cells at >=15 uM after 3 days by qRT-PCR.
Assay [23] deals with MDA-MB-231. Briefly: Increase in VEGFA mRNA expression in human MDA-MB-231 cells at 75 uM after 3 days by qRT-PCR. In kind it is functional, cell-based.
Assay [24] relates to MDA-MB-231. In words: Increase in TGF-beta1 mRNA expression in human MDA-MB-231 cells at 45 uM after 3 days by qRT-PCR. In kind it is functional, cell-based.
Assay [25] deals with HCT-116. In words: Decrease in EGR1 protein expression in human HCT116 cells after 24 hrs by Western blotting. The format is functional, cell-based. The gist of the method: as §2
For assay [26], the system named is MDA-MB-231. In words: Suppression of TP53 mRNA expression in human MDA-MB-231 cells at 75 uM after 3 days by qRT-PCR. The format is functional, cell-based.
For assay [27], the system named is MDA-MB-231. In words: Increase in TGF-beta1 mRNA expression in human MDA-MB-231 cells at 75 uM after 3 days by qRT-PCR. In kind it is functional, cell-based.
The subject of assay [28] is HCT-116. In words: Increase in EGR1 mRNA expression in human HCT116 cells after 24 hrs by qRT-PCR. In kind it is functional, cell-based.
For assay [29], the system named is MDA-MB-231. In words: Increase in NQO1 mRNA expression in human MDA-MB-231 cells at 60 uM after 3 days by qRT-PCR. The format is functional, cell-based.
The test system of assay [30] is HCT-116. In words: Decrease in TP53 protein expression in human HCT116 cells assessed as protein levels at 20 uM after 3 days by Western blotting. In kind it is functional. On the set-up: scale not given: the % may be the effect or the level left. In short, it runs like this: as §2
The test system of assay [31] is HCT-116. Briefly: Increase in EGR1 protein expression in human HCT116 cells after 3 days by Western blotting. In kind it is functional, cell-based. In short, it runs like this:
as §2

For assay [32], the system named is MDA-MB-231. Briefly: Suppression of TP53 mRNA expression in human MDA-MB-231 cells at 60 uM after 3 days by qRT-PCR. In kind it is functional, cell-based.
In assay [33] the test system is MDA-MB-231. In words: Increase in ID1 mRNA expression in human MDA-MB-231 cells at 75 uM after 3 days by qRT-PCR. In kind it is functional, cell-based.
For assay [34], the system named is MDA-MB-231. In words: Decrease in EGR1 protein expression in human MDA-MB-231 cells at >45 uM after 3 days by Western blotting relative to control. In kind it is functional. The gist of the method: as §2
Assay [35] relates to HCT-116. In words: Increase in HPSE protein level in human HCT116 cells at 20 uM after 3 days by Western blotting. The format is functional. The gist of the method: as §2
The test system of assay [36] is HCT-116. In words: Decrease in TP53 protein expression in human HCT116 cells assessed as protein levels at 25 uM after 3 days by Western blotting. On the set-up: scale not given: the % may be the effect or the level left. The format is functional. In short, it runs like this:
as §2

For assay [37], the system named is HCT-116. Briefly: Increase in HPSE protein level in human HCT116 cells at 25 uM after 3 days by Western blotting. The format is functional. The gist of the method: as §2
For assay [38], the system named is MDA-MB-231. Briefly: Increase in ID1 mRNA expression in human MDA-MB-231 cells at 60 uM after 3 days by qRT-PCR. The format is functional, cell-based.
In assay [39] the test system is MDA-MB-231. In words: Increase in TGF-beta1 mRNA expression in human MDA-MB-231 cells at 60 uM after 3 days by qRT-PCR. In kind it is functional, cell-based.

Each structure is given as a SMILES string. Active and inactive are the calls of the source. The calls are words filed in the database; no cut-off is given here. Bounds are passed on as bounds.

For `CCCC(=O)OC[C@H]1OC(OC(=O)CCC)[C@@H](NC(C)=O)[C@@H](OC(=O)CCC)[C@@H]1OC(=O)CCC` (some centres undefined), in the assay with MDA-MB-231 [1], the result was Active.
As to `CCCC(=O)OC1O[C@H](CO)[C@@H](OC(=O)CCC)[C@H](OC(=O)CCC)[C@@H]1NC(C)=O` (some centres undefined), the outcome in the assay with MDA-MB-231 [2], in the assay on MDA-MB-231 [3], with MDA-MB-231 [4] and in the assay on MDA-MB-231 [5] was inactive.
For `CCCC(=O)OC[C@H]1OC(OC(C)=O)[C@@H](NC(C)=O)[C@@H](OC(C)=O)[C@@H]1OC(C)=O` (some centres undefined), the outcome in the assay with MDA-MB-231 [6], in the assay with MDA-MB-231 [1] and with MDA-MB-231 [7] was Active.
As to `CCCC(=O)OC1O[C@H](COC(C)=O)[C@@H](OC(C)=O)[C@H](OC(C)=O)[C@@H]1NC(C)=O` (some centres undefined), the result in the assay with MDA-MB-231 [1] and with MDA-MB-231 [7] was Active.
Turning to `CC(=O)N[C@@H]1C(OC(C)=O)O[C@H](COC(C)=O)[C@@H](OC(C)=O)[C@@H]1OC(C)=O` (some centres undefined), the result with MDA-MB-231 [6] and in the assay on MDA-MB-231 [1] was Active.
Regarding `CCCC(=O)OC[C@H]1OC(O)[C@@H](NC(C)=O)[C@@H](OC(=O)CCC)[C@@H]1OC(=O)CCC` (some centres undefined), the outcome in the assay on MDA-MB-231 [8], with HCT-116 [9], in the assay on MDA-MB-231 [13], with MDA-MB-231 [14], in the assay on HCT-116 [15] and with MDA-MB-231 [17] was Active. Also, the outcome in the assay with HCT-116 [18], in the assay with MDA-MB-231 [19], with MDA-MB-231 [20], in the assay with HCT-116 [21], in the assay with HCT-116 [22] and in the assay on MDA-MB-231 [24] was Active. Besides, the result in the assay on HCT-116 [25], in the assay on MDA-MB-231 [26], in the assay with HCT-116 [28], in the assay on MDA-MB-231 [29], in the assay with HCT-116 [31] and in the assay on MDA-MB-231 [32] was Active. In addition, the outcome in the assay on MDA-MB-231 [38] and with MDA-MB-231 [39] was Active. Further, the result with MDA-MB-231 [10], in the assay on MDA-MB-231 [23], with MDA-MB-231 [27] and with MDA-MB-231 [33] was inactive. In addition, the “fold change (FC)” value with MDA-MB-231 [11] was 2; in the assay with MDA-MB-231 [12], 25; with MDA-MB-231 [16], 25; in the assay on MDA-MB-231 [34], 2; in the assay on HCT-116 [35] it was “>=50”; in the assay on HCT-116 [37], “>=50”. Also, the Activity result in the assay with HCT-116 [30] and in the assay on HCT-116 [36] was “<=5%” each time.
